# Data taken from ChEMBL document CHEMBL5653631, “A Potent and Selective ULK1 Inhibitor Suppresses Autophagy and Sensitizes Cancer Cells to Nutrient Stress” (iScience, 2018).
# How the values were obtained:
# [1] = molecular target: Bone morphogenetic protein receptor type-1B (Homo sapiens) (UniProt O00238); experiment: Inhibition of human recombinant BMPR1B at 40 nM in presence of ATP by radiometric assay relative to control
# In short: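 Part of a radiometric in vitro activity panel of 327 recombinant human kinases. Each kinase was tested in duplicate at one inhibitor concentration. Activity remaining was expressed as a percentage of the vehicle control, and percent inhibition was taken as 100 minus that value.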
# [2] = molecular target: Casein kinase II subunit alpha (Homo sapiens) (UniProt P68400); experiment: Inhibition of human recombinant CK2a1 at 40 nM related to control ULK1
# [3] = molecular target: T1, Myosin-IIIb (Homo sapiens) (UniProt Q8WXR4); experiment: Inhibition of human recombinant MYO3B at 40 nM related to control ULK1
# T1 sequence (whole entry): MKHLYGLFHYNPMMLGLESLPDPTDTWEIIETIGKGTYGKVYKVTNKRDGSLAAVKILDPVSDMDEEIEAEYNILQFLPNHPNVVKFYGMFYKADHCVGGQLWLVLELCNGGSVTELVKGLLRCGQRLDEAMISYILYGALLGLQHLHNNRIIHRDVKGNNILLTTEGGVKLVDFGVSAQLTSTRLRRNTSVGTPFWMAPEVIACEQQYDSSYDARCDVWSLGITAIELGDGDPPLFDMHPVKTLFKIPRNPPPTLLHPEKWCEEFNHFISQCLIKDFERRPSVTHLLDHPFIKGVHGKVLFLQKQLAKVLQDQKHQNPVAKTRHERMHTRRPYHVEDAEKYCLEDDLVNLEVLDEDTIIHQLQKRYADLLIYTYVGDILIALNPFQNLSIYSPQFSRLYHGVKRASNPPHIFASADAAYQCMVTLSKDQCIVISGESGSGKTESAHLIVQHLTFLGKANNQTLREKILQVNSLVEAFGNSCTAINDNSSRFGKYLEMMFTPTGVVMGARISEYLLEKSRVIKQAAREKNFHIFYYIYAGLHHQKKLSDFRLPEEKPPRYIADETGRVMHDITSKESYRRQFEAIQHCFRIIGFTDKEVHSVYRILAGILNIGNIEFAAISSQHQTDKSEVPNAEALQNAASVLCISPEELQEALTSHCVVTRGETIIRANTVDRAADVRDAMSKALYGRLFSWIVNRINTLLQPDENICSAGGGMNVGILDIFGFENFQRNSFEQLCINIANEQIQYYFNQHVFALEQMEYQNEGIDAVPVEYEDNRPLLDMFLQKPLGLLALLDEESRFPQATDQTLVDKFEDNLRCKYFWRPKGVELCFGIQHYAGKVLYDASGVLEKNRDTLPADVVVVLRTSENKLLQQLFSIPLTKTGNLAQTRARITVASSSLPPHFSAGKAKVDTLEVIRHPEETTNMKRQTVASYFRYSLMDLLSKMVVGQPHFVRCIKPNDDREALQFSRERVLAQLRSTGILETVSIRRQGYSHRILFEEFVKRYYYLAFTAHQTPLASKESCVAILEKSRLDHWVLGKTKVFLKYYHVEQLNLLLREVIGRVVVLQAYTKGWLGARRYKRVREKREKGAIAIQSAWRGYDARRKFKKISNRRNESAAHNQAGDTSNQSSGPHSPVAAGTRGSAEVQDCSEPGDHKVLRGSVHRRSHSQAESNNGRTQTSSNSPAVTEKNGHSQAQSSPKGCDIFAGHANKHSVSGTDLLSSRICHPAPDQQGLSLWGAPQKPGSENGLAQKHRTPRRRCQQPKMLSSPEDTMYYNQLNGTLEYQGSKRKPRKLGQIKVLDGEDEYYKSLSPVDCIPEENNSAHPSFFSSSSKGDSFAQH
# [4] = molecular target: T2, Mitogen-activated protein kinase 13 (Homo sapiens) (UniProt O15264); experiment: Inhibition of human recombinant p38delta at 40 nM related to control ULK1
# T2 sequence (whole entry): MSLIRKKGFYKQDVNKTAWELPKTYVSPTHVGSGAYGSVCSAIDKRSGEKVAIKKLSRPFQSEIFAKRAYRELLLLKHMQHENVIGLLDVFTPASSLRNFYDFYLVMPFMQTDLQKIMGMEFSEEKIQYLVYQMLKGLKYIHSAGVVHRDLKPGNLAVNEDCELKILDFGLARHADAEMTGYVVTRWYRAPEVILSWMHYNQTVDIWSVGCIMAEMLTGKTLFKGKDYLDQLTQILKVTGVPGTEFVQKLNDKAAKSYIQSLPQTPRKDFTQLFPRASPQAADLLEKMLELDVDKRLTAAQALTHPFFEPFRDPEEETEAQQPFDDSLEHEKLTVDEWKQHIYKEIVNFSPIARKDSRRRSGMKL
# [5] = molecular target: Serine/threonine-protein kinase WNK3 (Homo sapiens) (UniProt Q9BYP7); experiment: Inhibition of human recombinant Wnk3 at 500 nM in presence of ATP by radiometric assay relative to control
# [6] = molecular target: Leucine-rich repeat serine/threonine-protein kinase 2 (Homo sapiens) (UniProt Q5S007); experiment: Inhibition of human recombinant LRRK2 at 500 nM related to control ULK1
# [7] = molecular target: Serine/threonine-protein kinase 32A (Homo sapiens) (UniProt Q8WU08); experiment: Inhibition of human recombinant YANK1 at 500 nM related to control ULK1
# [8] = molecular target: T3, Activin receptor type-1B (Homo sapiens) (UniProt P36896); experiment: Inhibition of human recombinant ALK4 at 15 nM in presence of ATP by radiometric assay relative to control
# T3 sequence (whole entry): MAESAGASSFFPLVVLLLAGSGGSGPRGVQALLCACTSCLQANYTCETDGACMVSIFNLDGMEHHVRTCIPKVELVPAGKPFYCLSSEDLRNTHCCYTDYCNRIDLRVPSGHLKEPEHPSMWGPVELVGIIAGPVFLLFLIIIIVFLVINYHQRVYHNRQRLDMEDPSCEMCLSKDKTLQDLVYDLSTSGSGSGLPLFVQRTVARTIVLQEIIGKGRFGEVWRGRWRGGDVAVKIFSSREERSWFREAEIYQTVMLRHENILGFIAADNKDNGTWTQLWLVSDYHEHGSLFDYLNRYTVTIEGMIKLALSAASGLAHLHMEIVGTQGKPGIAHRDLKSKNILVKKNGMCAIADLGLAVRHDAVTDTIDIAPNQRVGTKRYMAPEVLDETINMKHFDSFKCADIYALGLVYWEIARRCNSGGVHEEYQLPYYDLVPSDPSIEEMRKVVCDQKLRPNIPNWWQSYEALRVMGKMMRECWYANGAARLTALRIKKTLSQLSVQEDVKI
# In short: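 Panel of 327 recombinant human kinases, each assayed in vitro by radiometric activity assay in duplicate at a single inhibitor concentration per compound, chosen with reference to its ULK1 inhibition. Activity remaining was expressed as percent of vehicle control, and percent inhibition was calculated as 100 minus percent activity remaining.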
# [9] = molecular target: Dual specificity protein kinase CLK2 (Homo sapiens) (UniProt P49760); experiment: Inhibition of human recombinant CLK2 at 15 nM in presence of ATP by radiometric assay relative to control
# [10] = molecular target: LIM domain kinase 1 (Homo sapiens) (UniProt P53667); experiment: Inhibition of human recombinant LIMK1 at 15 nM related to control ULK1
# LIM domain kinase 1 (Homo sapiens), sequence (P53667 whole entry, looked up, the tested form may be a part): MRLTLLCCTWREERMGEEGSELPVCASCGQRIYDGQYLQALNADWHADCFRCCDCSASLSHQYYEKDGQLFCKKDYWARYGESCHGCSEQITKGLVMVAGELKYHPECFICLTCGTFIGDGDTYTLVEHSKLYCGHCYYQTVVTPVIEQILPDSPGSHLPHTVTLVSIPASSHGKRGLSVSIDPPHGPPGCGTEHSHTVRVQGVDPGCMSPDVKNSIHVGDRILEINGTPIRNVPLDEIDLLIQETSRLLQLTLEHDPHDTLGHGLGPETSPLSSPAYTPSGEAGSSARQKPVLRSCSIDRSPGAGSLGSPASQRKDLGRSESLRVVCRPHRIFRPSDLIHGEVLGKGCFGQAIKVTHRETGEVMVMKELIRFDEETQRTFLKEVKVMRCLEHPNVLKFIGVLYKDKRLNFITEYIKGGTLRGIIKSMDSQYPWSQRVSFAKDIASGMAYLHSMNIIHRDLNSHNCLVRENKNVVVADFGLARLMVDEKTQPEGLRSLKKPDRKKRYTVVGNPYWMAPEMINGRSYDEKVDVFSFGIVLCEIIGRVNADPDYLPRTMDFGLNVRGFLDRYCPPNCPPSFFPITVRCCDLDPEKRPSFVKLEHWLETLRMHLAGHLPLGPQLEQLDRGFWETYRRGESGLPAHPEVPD
# Casein kinase II subunit alpha (Homo sapiens), sequence (P68400 whole entry, looked up): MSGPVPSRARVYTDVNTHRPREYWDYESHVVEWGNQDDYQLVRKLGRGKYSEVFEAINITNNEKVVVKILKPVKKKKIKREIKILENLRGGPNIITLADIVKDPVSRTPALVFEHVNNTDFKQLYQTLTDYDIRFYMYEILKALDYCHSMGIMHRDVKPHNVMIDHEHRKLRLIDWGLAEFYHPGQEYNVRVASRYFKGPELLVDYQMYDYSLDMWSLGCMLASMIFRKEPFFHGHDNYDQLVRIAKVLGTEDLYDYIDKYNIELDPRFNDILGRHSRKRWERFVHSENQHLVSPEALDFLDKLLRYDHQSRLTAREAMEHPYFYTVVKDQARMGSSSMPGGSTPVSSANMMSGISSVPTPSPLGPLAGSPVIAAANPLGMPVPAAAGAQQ
# Serine/threonine-protein kinase 32A (Homo sapiens), sequence (Q8WU08 whole entry): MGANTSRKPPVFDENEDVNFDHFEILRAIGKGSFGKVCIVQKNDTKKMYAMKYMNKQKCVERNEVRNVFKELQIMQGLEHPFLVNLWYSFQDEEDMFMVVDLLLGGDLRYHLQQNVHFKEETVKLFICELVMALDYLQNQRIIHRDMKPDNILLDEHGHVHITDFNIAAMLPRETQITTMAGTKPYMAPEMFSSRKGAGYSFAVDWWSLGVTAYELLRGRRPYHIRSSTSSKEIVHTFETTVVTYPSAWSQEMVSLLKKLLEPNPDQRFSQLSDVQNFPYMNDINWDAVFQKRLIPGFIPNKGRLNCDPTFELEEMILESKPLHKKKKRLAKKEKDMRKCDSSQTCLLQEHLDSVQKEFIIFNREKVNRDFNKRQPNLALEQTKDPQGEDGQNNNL
# Dual specificity protein kinase CLK2 (Homo sapiens), sequence (P49760 whole entry, looked up, the tested form may be a part): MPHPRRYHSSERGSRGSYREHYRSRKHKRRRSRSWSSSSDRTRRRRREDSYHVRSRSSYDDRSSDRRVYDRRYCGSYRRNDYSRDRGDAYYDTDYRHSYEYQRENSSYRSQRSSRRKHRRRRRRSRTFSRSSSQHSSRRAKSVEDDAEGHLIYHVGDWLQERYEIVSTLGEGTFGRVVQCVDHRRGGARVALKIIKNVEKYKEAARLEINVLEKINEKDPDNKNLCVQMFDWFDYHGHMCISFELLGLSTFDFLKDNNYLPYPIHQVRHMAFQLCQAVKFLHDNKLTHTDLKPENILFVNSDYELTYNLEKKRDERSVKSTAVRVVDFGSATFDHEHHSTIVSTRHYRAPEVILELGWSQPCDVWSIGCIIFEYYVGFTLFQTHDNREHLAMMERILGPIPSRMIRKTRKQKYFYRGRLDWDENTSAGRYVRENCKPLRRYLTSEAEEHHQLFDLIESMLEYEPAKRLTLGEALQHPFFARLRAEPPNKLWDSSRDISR
# Serine/threonine-protein kinase WNK3 (Homo sapiens), sequence (Q9BYP7 whole entry): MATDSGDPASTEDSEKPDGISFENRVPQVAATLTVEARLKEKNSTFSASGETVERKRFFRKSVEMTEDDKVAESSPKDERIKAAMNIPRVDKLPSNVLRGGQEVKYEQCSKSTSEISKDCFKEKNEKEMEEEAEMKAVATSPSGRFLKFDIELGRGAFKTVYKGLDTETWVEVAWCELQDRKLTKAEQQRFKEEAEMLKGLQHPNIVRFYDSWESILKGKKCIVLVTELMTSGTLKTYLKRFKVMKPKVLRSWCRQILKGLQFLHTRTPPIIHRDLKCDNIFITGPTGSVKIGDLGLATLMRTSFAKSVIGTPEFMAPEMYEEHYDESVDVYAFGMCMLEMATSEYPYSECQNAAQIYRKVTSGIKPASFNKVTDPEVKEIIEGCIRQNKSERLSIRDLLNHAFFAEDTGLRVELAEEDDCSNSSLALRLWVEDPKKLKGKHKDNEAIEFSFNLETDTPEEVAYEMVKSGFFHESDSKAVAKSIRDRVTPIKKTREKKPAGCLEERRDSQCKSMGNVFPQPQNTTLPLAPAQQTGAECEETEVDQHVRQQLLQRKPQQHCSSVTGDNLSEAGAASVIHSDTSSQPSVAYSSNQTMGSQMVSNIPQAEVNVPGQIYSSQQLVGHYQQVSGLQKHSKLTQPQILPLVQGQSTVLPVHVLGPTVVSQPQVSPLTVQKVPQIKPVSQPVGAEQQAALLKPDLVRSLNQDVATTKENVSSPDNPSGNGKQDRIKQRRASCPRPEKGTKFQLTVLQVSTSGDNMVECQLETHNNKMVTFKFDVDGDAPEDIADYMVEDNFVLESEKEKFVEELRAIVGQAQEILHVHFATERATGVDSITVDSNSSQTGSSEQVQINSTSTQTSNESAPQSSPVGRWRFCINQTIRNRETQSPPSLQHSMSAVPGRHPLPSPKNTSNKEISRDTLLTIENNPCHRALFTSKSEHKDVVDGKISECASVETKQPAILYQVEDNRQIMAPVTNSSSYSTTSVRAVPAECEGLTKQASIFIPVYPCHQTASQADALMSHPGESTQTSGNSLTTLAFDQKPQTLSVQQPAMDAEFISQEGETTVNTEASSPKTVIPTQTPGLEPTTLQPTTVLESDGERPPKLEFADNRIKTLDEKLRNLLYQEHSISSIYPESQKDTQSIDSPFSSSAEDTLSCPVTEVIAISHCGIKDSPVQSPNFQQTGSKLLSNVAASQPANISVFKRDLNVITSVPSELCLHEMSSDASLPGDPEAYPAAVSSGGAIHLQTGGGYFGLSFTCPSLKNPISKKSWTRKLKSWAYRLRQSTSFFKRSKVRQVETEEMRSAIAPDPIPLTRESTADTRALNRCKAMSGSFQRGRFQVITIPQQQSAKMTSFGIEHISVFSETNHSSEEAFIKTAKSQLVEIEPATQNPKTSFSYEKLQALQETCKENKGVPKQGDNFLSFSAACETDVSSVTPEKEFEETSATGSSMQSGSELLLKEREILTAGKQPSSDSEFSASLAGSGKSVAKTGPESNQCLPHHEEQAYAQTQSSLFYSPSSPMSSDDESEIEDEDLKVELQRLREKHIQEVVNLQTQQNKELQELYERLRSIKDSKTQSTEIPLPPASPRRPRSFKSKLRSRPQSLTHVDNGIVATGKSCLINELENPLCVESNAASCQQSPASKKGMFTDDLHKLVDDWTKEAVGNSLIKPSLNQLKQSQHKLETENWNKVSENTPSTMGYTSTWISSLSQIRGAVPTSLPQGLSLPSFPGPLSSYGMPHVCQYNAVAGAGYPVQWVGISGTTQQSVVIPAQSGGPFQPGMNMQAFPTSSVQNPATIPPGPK
# Bone morphogenetic protein receptor type-1B (Homo sapiens), sequence (O00238 whole entry): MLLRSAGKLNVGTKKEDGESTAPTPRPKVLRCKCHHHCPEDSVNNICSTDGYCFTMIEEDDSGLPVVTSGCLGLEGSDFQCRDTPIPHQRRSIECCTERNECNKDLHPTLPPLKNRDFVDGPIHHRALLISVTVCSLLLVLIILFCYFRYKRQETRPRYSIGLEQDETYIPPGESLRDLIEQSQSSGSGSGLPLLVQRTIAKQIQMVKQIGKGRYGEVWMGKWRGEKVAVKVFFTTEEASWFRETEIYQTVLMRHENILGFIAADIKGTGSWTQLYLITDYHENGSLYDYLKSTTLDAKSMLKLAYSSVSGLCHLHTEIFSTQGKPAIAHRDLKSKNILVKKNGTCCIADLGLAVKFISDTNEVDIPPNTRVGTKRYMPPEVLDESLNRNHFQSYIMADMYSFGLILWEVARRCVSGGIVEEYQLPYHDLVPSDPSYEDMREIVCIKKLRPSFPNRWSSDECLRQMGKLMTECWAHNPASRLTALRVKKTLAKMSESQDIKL
smiles,measurement,setting,value
O=C(N[C@@H](C1CC1)C(F)(F)F)c1cc(-c2cnn3cc(-c4ccc(F)cc4)cnc23)cs1,inhibition,[1],0%
same,fold change (FC),[2],0.1
same,fold change (FC),[3],0
same,fold change (FC),[4],0.16
CNC(=O)c1ccccc1Oc1nc(Nc2cc(OC)c(OC)c(OC)c2)ncc1Br,inhibition,[5],6%
same,fold change (FC),[6],0.47
same,fold change (FC),[7],0
CC(C)[C@H](NC(=O)c1cc(-c2cnn3cc(-c4ccc(OCCN5CCCCC5)cc4)cnc23)cs1)C(F)(F)F,inhibition,[8],20%
same,inhibition,[9],29%
same,fold change (FC),[10],0.64
